Sampled rows, rich in hits. Any-hit rate of the full collection: about 0.6%.
Efflux pump mplx = antifungal efflux pump inhibition, Nile Red retention. inhibition, % at 10 µM. AID 485275. S. cerevisiae Candida pump triplex. 330,000 compounds, 0.44% hits;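 active = plate passing quality check with inhibition over a set limit, or well fluorescence over plate mean plus 4 SD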;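 also: Nile Red retained in pooled yeast measured as flow cytometry median fluorescence; 0% = buffer negative control and 100% = Enniatin B positive control; higher means more Nile Red kept so more efflux inhibition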
STK33 kinase inh = inhibitors of human STK33 kinase. 320,000 compounds, 0.073% hits. purified STK33, MBP phosphorylation, ADP-Glo luminescence. AID 2661. inhibition, % at 10 µM;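 active = inhibition at or above 25%, using the most active replicate where run in duplicate; inactive = inhibition below 25%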
Target sequence (Q9BYT3 whole entry, looked up): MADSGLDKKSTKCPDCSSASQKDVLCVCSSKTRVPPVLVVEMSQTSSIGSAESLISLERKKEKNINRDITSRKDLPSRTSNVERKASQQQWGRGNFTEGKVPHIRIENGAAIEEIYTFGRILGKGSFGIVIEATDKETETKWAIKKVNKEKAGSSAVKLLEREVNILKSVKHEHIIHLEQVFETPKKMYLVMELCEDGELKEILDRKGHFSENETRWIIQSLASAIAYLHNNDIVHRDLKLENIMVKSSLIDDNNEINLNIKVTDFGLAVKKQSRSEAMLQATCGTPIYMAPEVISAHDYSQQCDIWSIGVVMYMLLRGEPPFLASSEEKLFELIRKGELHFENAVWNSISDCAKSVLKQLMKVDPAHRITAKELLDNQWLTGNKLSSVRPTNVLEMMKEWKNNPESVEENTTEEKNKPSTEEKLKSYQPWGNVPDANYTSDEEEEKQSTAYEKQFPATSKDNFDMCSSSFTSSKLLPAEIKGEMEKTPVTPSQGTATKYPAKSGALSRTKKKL
PolyA inh = inhibitors of polyadenylation in S. cerevisiae; S. cerevisiae SKY197-pL101 polyadenylation reporter, beta-gal luminescence; efflux-impaired pdr1/pdr3 knockout yeast; score 100 = 6 SD above DMSO; activity score, % at 12 µM; 300,000 compounds, 0.02% hits; AID 1875;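 active = lowest replicate activity score at least 50, where 100 means six control SD above control mean; inconclusive = lowest score under 50 but half or more replicates reach 50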;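 also: yeast exposed to compound for 9 h at 30 °C; higher score means more reporter readthrough which indicates perturbed polyadenylation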
GSK3beta inhib = inhibitors of human GSK3beta kinase; P49841; GST-GSK3beta kinase, ADP-Glo luminescence, 60 min; hits give low values; activity score (negative = inhibition), % at 10 µM; 300,000 compounds, 0.038% hits; AID 2097;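 active = more than half of replicate wells score below -50%, meaning over 50% inhibition versus plate controls; inconclusive = some replicates but at most half score below -50%; inactive = no replicate scores below -50%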;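 also: 0% = median DMSO wells and -100% = median GW8510 positive control wells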
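Assay system: GST-tagged human GSK3beta kinase, cell-free; Input: 1.6 ng GSK3beta; Medium: Tris/MgCl2 kinase buffer; Timing: 60 min enzyme reaction, room temperature; Signal: ADP-Glo luminescence quantifying ADP generated by kinase; Evaluation: score relative to plate controls; Benchmarks: DMSO neutral wells and GW8510 at 20 µM as positive.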
GSK3A inh = inhibitors of human GSK-3 alpha kinase | inhibition, % at 10 µM | 320,000 compounds, 0.1% hits | ADP-Glo luminescence, 60 min;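 active = more than half of replicates show inhibition above 20%; inconclusive = some but at most half of replicates above 20% inhibition; inactive = no replicate shows inhibition above 20%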;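 also: GST-tagged GSK-3 alpha with peptide substrate and 25 µM ATP; 0% = DMSO neutral wells and 100% = GW8510 positive control wells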
Starred values were filed as active, the others as inactive; ? = inconclusive; · = no result given.

SMILES	Efflux pump mplx	STK33 kinase inh	PolyA inh	GSK3beta inhib	GSK3A inh
O=C(Cn1nc(C(=O)O)c2ccccc2c1=O)Nc1nc(-c2ccccc2)cs1	0	-1	-4	0	·
Cc1ccsc1C1C2=C(CC(C)(C)CC2=O)Nc2ncnn21 (stereo not drawn)	0	-1	-1	0	63*
CCN(CC)C(=O)Oc1ccc2c(c1)O/C(=C\c1ccco1)C2=O	0	-3	59*	-1	-2
CCOC(=O)COc1ccsc1C(=O)OC	0	-1	2	3	8
COc1ccc(Cl)cc1NC(=O)CSc1cccc[n+]1[O-]	0	-1	·	·	-1
COc1cc(C(=O)NC2CC(C)(C)Cc3c2cnn3-c2ccccc2)cc(OC)c1OC (stereo not drawn)	0	-1	6	5	-2
COc1ccccc1N1CCN(C(=O)CCNS(=O)(=O)c2ccc(Br)s2)CC1	0	-4	91*	3	-2
CCCC(=O)NC(=S)Nc1ccccc1N1CCOCC1	0	-1	11	-12	2
COc1ccc(CCC(=O)OCc2csc(CC(=O)Nc3ccc(C)cc3)n2)cc1OC	0.9*	-3	·	·	-1
Cc1cccc(N2CCN(C(=O)c3c(Cl)cnn3C)CC2)c1C	0	0	11	1	0
CCN(CC)Cc1c(C(=O)N/N=C/c2cccnc2)nnn1-c1nonc1N	0	-1	22	0	53*
Fc1cccc(NC(=S)NCc2ccccc2Cl)c1	0	0	-16	1	0
Cc1ccc(-c2nn(CCC(=O)O)cc2/C=C\C(=O)c2ccc(Br)cc2)cc1	0	36*	4	0	6
Nc1nc(NCCCN2CCOCC2)nc(Nc2cccc(Cl)c2)c1[N+](=O)[O-]	0	2	-12	-77*	78*
O=C(O)CCn1cc(/C=C\C(=O)c2ccc(Cl)cc2)c(-c2cccc(Br)c2)n1	0	15	12	0	-3
CC(C)NC(=O)Nc1n[nH]c(Nc2ccc(Cl)cc2)n1	0	1	-1	1	52*
COc1cc(/C=N/N2C(=O)CSC2=S)ccc1O	0	1	?	-5	8
c1nc(NCc2ccc3c(c2)OCO3)c2cc(-c3ccoc3)ccc2n1	0	0	·	·	-3
O=C(CCc1ccc(O)cc1)c1c(O)cc(O)cc1O	0	30*	0	-7	9
CCN(CC)c1ccc(/C=C/C(=O)C2C(=O)C=C(C)OC2=O)cc1 (stereo not drawn)	7.6*	1	-43	5	1
CCn1c(SCC(=O)Nc2ccc(Br)cn2)nnc1C1CC1	0	1	-12	-52*	23
C=CC(=O)Nc1ccc(CN2C(=O)N(c3c(Cl)c(OC)cc(OC)c3Cl)Cc3cnc(NCCCCN(CC)CC)nc32)cc1	0	80*	·	·	23
Cn1c(SCC(=O)Nc2ccc(Cl)cn2)nnc1C1CC1	0	-1	-21	-30	51*
O=C1CC(C(=O)O)(c2ccccc2)c2cccc(F)c21 (stereo not drawn)	0	0	19	-2	0
CCN1/C(=C/c2cccc[n+]2C)Sc2ccc(OC)cc21	0	-1	-11	-5	3
SMILES	Efflux pump mplx	STK33 kinase inh	PolyA inh	GSK3beta inhib	GSK3A inh
COc1cc2cccc(OC)c(=O)c2c(O)c1OC	0	1	-4	1	-1
O=C(COC(=O)/C=C/c1cccs1)NC(c1ccccc1)c1ccccc1	0	-1	150*	-6	0
O=C(COC(=O)CSc1ccc([N+](=O)[O-])cc1)NCCCc1ccccc1	0	0	-21	2	-1
COc1ccccc1CCC(=O)OCC(=O)Nc1ccc2[nH]c(=O)[nH]c2c1	0	-3	15	-2	4
CCn1cc(/C=C/C(=O)c2ccc(O)cc2)c(C)n1	0	44*	-11	4	1
O=C(Nc1ccccc1C(=O)O)c1cccc(NC(=O)c2ccccc2Br)c1	0	6	-20	1	-3
CC(=O)c1ccc(N2CCN(C(=S)Nc3ccccc3C(F)(F)F)CC2)cc1	0	·	-4	-1	1
Cc1cc(NC(=O)CCC(=O)N(Cc2ccco2)C(C(=O)NC2CCCCC2)c2cccs2)no1 (stereo not drawn)	0	-1	-14	3	-1
Nc1nonc1-n1nnc(C(=O)N/N=C/c2ccccc2F)c1CN1CCc2ccccc21	0	1	-12	-50*	0
Cc1ccc(CNc2oc(-c3ccco3)nc2S(=O)(=O)c2ccccc2)cc1	0	-2	13	3	1
CCn1c(SCC(=O)NC2(C#N)CCCCC2)nc2ccccc2c1=O	0	-1	21	1	2
CCOC(=O)N/N=C(/c1ccccc1)C1CCCCC1	0	-1	-6	-2	-3
COc1ccc(-c2cccc(NC(=O)COc3ccc(Cl)cc3)c2)nn1	0	-2	81*	1	0
COc1ccc(-c2cc(C(F)F)n3ncc(C(=O)N4CCN(C(=O)c5ccco5)CC4)c3n2)cc1	0.8*	0	?	-1	2
O=C(NN1C(=O)/C(=C/C=C/c2ccco2)SC1=S)c1ccncc1	1.1*	2	9	1	2
CCN1/C(=C/C(C)=O)Sc2ccc(OC)cc21	0	9	-2	-3	56*
CC(=O)Nc1cccc(OCCCNC(=O)C2CCC2)c1	0	0	6	1	-2
CCC(C)Nc1nc(N)c([N+](=O)[O-])c(Nc2ccccc2OC)n1 (stereo not drawn)	0	1	-57	-55*	66*
Cc1ccc(N(Cc2ccccc2)C(=O)c2cc(S(=O)(=O)N3CCOCC3)ccc2N2CCCC2)cc1	0	-2	3	3	-4
Cn1c(=O)c(C(=O)NNC(=O)c2ccccc2Br)c(O)c2ccccc21	1	-1	9	0	-2
CCOC(=O)C1CCN(CCCSc2ccc(C)cc2)CC1	0	0	-22	-1	-1
c1cncc(C2Nc3ccccc3-c3nc4ccccc4n32)c1 (stereo not drawn)	0	39*	-11	-1	10
O=c1cc(-c2ccccc2Cl)oc2c([N+](=O)[O-])c(O)cc(O)c12	0	2	?	-53*	39
CCOc1ncccc1C(=O)OCc1ccc(Cl)cc1	0	1	-18	0	-2
